Source: article PMC6220780 (Clinical Pharmacology in Drug Development, 2018)
Like-named read-outs stand apart in the source and are kept apart here. Marks after values point to notes of the source that are not given here.

Assays:
SGLT2 = settings: cited from earlier work
[1] = Urinary excretion of luseogliflozin and metabolites up to 72 hours; assay type: in vivo, human; settings: single 5-mg dose of luseogliflozin
Outline: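 24-h urine was collected before dosing and over 0–24, 24–48 and 48–72 h after a single oral dose. Parent compound and metabolites were quantified by validated LC-MS/MS after solid-phase extraction with deuterated internal standards (parent LLOQ 0.1 ng/mL). Excretion rates were estimated from the urine concentrations.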

[2] = test system: Japanese patients with type 2 diabetes mellitus; experiment: 24-hour urinary glucose excretion; assay type: in vivo, human; settings: single 5-mg oral dose, mean ± SD
Outline: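 Patients were hospitalized for 6 days and 5 nights on a stable diet, with no other antidiabetic drugs. A single oral dose of the test compound was given before breakfast on day 3. Glucose was measured by autoanalyzer in 24-h pooled urine collected before and after dosing.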

[3] = assay type: in vivo, human
Outline: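 Samples were assayed by validated HPLC-MS/MS (solid-phase extraction, deuterated internal standard, negative-ion MRM; LLOQ 0.05 ng/mL). Parameters came from noncompartmental analysis. Group effects were assessed by ANOVA as geometric mean ratios to the normal-function group with 90% CIs.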

[4] = test system: Japanese patients with type 2 diabetes mellitus; experiment: Plasma glucose; assay type: in vivo, human; settings: for FPG change from baseline / FPG postdose: single 5-mg oral dose, mean ± SD; for changes in plasma glucose AUC0-4 from baseline: single 5-mg dose
Outline: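 Hospitalized patients received a single oral dose before breakfast on day 3. Plasma glucose was sampled predose and at 0.5, 1, 2, 4, 6, 8, 12 and 24 h and measured by autoanalyzer. AUC was calculated by the linear trapezoidal rule, with change from the day before dosing estimated per patient. Change in AUC0-4 was analyzed by 1-sample t test.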

[5] = test system: Japanese patients with type 2 diabetes mellitus; experiment: Safety: adverse events after a single 5-mg dose; assay type: in vivo, human
Outline: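 Adverse events were recorded by type and incidence from monitoring of clinical laboratory tests, body weight, vital signs and electrocardiograms. Monitoring covered a 6-day hospital stay with a single oral dose on day 3, plus a follow-up visit 3–5 days after discharge.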

CCOc1ccc(Cc2cc([C@@H]3S[C@H](CO)[C@@H](O)[C@H](O)[C@H]3O)c(OC)cc2C)cc1 [luseogliflozin, (1S)‐1,5‐anhydro‐1‐[5‐(4‐ethoxybenzyl)‐2‐methoxy‐4‐methylphenyl]‐1‐thio‐D‐glucitol]
selectivity for SGLT2 over SGLT1 (SGLT2; SGLT2 versus SGLT1): 1770 fold | IC50 (SGLT2; read-out: half-maximal inhibitory concentration (IC50) for SGLT2): 2.26 nM | excreted in urine up to 72 hours after administration ([1]; G1): 4.68% | excreted in urine up to 72 hours after administration ([1]; G2): 4.15% | excreted in urine up to 72 hours after administration ([1]; G3a): 3.25% | excreted in urine up to 72 hours after administration ([1]; G3b): 2.90% | excreted in urine up to 72 hours after administration ([1]; G4): 2.15% | UGE0-24 change from baseline ([2]; G1, eGFR ≥90, n = 11): 88.3 ± 36.9 g/day | UGE0-24 postdose ([2]; G1, eGFR ≥90, n = 11): 111 ± 36.0 g/day | UGE0-24 change from baseline ([2]; G2, eGFR 60–89, n = 17): 69.7 ± 19.1 g/day | UGE0-24 postdose ([2]; G2, eGFR 60–89, n = 17): 82.6 ± 23.8 g/day | UGE0-24 change from baseline ([2]; G3a, eGFR 45–59, n = 9): 57.3 ± 14.9 g/day | UGE0-24 postdose ([2]; G3a, eGFR 45–59, n = 9): 64.4 ± 24.4 ^b g/day | UGE0-24 change from baseline ([2]; G3a, eGFR 45–59, n = 9, listed as Luseogliflozin): 57.3 ± 14.9 ^b g/day | UGE0-24 change from baseline ([2]; G3b, eGFR 30–44, n = 12): 35.3 ± 10.8 g/day | UGE0-24 postdose ([2]; G3b, eGFR 30–44, n = 12): 39.4 ± 12.9 ^c g/day | UGE0-24 change from baseline ([2]; G3b, eGFR 30–44, n = 12, listed as Luseogliflozin): 35.3 ± 10.8 ^c g/day | UGE0-24 change from baseline ([2]; G4, eGFR <30, n = 6): 21.8 ± 7.10 g/day | UGE0-24 postdose ([2]; G4, eGFR <30, n = 6): 23.7 ± 8.83 g/day | ratio of the geometric mean (90%CI) of Cmax to the Cmax of G1 ([3]; G2 versus G1): 0.922 (0.756–1.13) | ratio of the geometric mean of AUCinf (90%CI) to that of G1 ([3]; G2 versus G1): 1.05 (0.900–1.21) | ratio of the geometric mean (90%CI) of Cmax to the Cmax of G1 ([3]; G3a versus G1): 0.939 (0.720–1.22) | ratio of the geometric mean of AUCinf (90%CI) to that of G1 ([3]; G3a versus G1): 1.05 (0.842–1.32) | ratio of the geometric mean (90%CI) of Cmax to the Cmax of G1 ([3]; G3b versus G1): 0.781 (0.607–1.01) | ratio of the geometric mean of AUCinf (90%CI) to that of G1 ([3]; G3b versus G1): 1.04 (0.879–1.23) | plasma concentration 72 hours after administration as fraction of the Cmax ([3]; G4, single 5-mg dose of luseogliflozin): approximately one‐fiftieth | ratio of the geometric mean (90%CI) of Cmax to the Cmax of G1 ([3]; G4 versus G1): 0.724 (0.525–0.999) | ratio of the geometric mean of AUCinf (90%CI) to that of G1 ([3]; G4 versus G1): 1.21 (0.947–1.53) | concentration at 72 h ([3]; human, plasma, oral, 5 mg): 1.28 to 3.15 ng/mL | FPG change from baseline ([4]; G1, eGFR ≥90, n = 11): -27.4 ± 23.5 mg/dL | FPG postdose ([4]; G1, eGFR ≥90, n = 11): 139.7 ± 25.2 mg/dL | changes in plasma glucose AUC0-4 from baseline ([4]; G1, P < .05): −135 mg⋅h/dL | FPG change from baseline ([4]; G2, eGFR 60–89, n = 17): -15.1 ± 13.6 mg/dL | FPG postdose ([4]; G2, eGFR 60–89, n = 17): 136.4 ± 37.0 mg/dL | changes in plasma glucose AUC0-4 from baseline ([4]; G2, P < .05): −104 mg⋅h/dL | FPG change from baseline ([4]; G3a, eGFR 45–59, n = 9): −11.3 ± 13.5 ^b mg/dL | FPG postdose ([4]; G3a, eGFR 45–59, n = 9): 140.1 ± 26.6 ^b mg/dL | changes in plasma glucose AUC0-4 from baseline ([4]; G3a, P < .05): −108 mg⋅h/dL | FPG change from baseline ([4]; G3b, eGFR 30–44, n = 12): −4.8 ± 11.8 ^c mg/dL | FPG postdose ([4]; G3b, eGFR 30–44, n = 12): 135.7 ± 24.3 ^c mg/dL | changes in plasma glucose AUC0-4 from baseline ([4]; G3b): −30.2 mg⋅h/dL | FPG change from baseline ([4]; G4, eGFR <30, n = 6): 2.2 ± 7.9 mg/dL | FPG postdose ([4]; G4, eGFR <30, n = 6): 125.8 ± 21.1 mg/dL | changes in plasma glucose AUC0-4 from baseline ([4]; G4): −32.6 mg⋅h/dL | difference in plasma glucose AUC0-4 from G1 (90%CI) ([4]; between G1 and G2): 32.3 (−22.8–87.5) | difference in plasma glucose AUC0-4 from G1 (90%CI) ([4]; between G1 and G3a): 26.7 (−38.6 to 91.9) | difference in plasma glucose AUC0-4 from G1 (90%CI) ([4]; between G1 and G3b): 92.2 (21.9–163) | difference in plasma glucose AUC0-4 from G1 (90%CI) ([4]; between G1 and G4): 72.6 (−1.29 to 146) | AEs judged as moderate: increased blood glucose, patients ([5]; 57 patients): 2 | AEs judged as moderate: syncope, patients ([5]; 57 patients): 1 | number of AEs in the total study population ([5]; 57 patients, all of mild to moderate severity): 12 | Adverse event: Rash (Skin and subcutaneous tissue disorders) ([5]; G1 (n = 11)): 1 | All adverse events: number of patients ([5]; G1 (n = 11)): 1 | Adverse event: Blood glucose increased (Investigations) ([5]; G2 (n = 17)): 1 | Adverse event: Bundle branch block, right (Cardiac disorders) ([5]; G2 (n = 17)): 1 | All adverse events: number of patients ([5]; G2 (n = 17)): 2 | All adverse events: number of events ([5]; G3a (n = 10)): 2 | All adverse events: number of patients ([5]; G3a (n = 10)): 2 | Adverse event: Blood glucose increased (Investigations) ([5]; G3b (n = 13)): 1 | Adverse event: Dizziness (Nervous system disorders) ([5]; G3b (n = 13)): 1 | Adverse event: Syncope (Nervous system disorders) ([5]; G3b (n = 13)): 1 | All adverse events: number of patients ([5]; G3b (n = 13)): 3 | All adverse events: number of patients ([5]; G4 (n = 6)): 0 | deaths or serious AEs ([5]; any group): no deaths or serious AEs were observed | AEs judged to be related to luseogliflozin administration ([5]; both judged to be mild): rash in the G1 group and dizziness in the G3b group | changes in laboratory parameters or vital signs ([5]; during the study, data not shown): no clinically relevant changes | number of patients with AEs in the total study population ([5]; of the 57 patients): 8
